According to ChEMBL document CHEMBL1139119, “Anti-mycobacterial activity of a bis-sulfonamide” (2007):
≈ marks a conversion by molar mass, not a printed value. Calls of active or inactive are those of the source. The rule behind the calls is not given here.

Key:
Type in all cases: functional
Staphylococcus aureus = experiment: Antimicrobial activity against Staphylococcus aureus
How it was run: (§1)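 Overnight bacterial culture diluted 1000-fold into fresh medium the next day, then exposed to compound at five doses (100, 25, 6.25, 1.56, 0.39 μg/mL) in DMSO (final 1% v/v). DMSO-only and ampicillin no-growth controls were included. Incubated overnight at 37 °C in duplicate. Scored as % growth inhibition, averaged over two independent determinations, giving MIC50.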

Vibrio harveyi = experiment: Antimicrobial activity against Vibrio harveyi; how it was run: as §1
Escherichia coli = experiment: Antimicrobial activity against Escherichia coli
[1] = tested on: Mycolicibacterium smegmatis; experiment: Antimicrobial activity against Mycobacterium smegmatis
Candida albicans [2] = experiment: Antimicrobial activity against Candida albicans
Candida albicans [3] = experiment: Growth inhibition of Candida albicans at 100 ug/ml
[4] = tested on: Mycolicibacterium smegmatis; experiment: Growth inhibition of Mycobacterium smegmatis at 100 ug/ml
[5] = tested on: Mycolicibacterium smegmatis; experiment: Growth inhibition of Mycobacterium smegmatis at 25 ug/ml
Candida albicans [6] = experiment: Growth inhibition of Candida albicans at 25 ug/ml

Row | SMILES | MIC50 [1] | Activity (Staphylococcus aureus) | Activity (Vibrio harveyi) | Activity (Candida albicans [2]) | other results
1 | CC1(C)S[C@@H]2[C@H](NC(=O)[C@H](N)c3ccccc3)C(=O)N2[C@H]1C(=O)O [AMPICILLIN] |  |  |  |  | MIC50 (Staphylococcus aureus): 500 µg/mL (≈ 1430 µM); MIC50 (Vibrio harveyi): 500 µg/mL (≈ 1430 µM); MIC50 (Escherichia coli): 500 µg/mL (≈ 1430 µM)
2 | C#CCOC(=O)c1ccc(S(N)(=O)=O)cc1 | > 100 µg/mL | inactive | inactive | inactive | 
3 | Nc1ccc(S(N)(=O)=O)cc1 [SULFANILAMIDE] | > 100 µg/mL | inactive | inactive | inactive | 
4 | NS(=O)(=O)c1ccc(C(=O)NCc2cn(-c3ccc(S(N)(=O)=O)cc3)nn2)cc1 | 100 µg/mL (≈ 229 µM) | inactive | inactive | inactive | 
5 | NS(=O)(=O)c1ccc(C(=O)OCc2cn(-c3ccc(S(N)(=O)=O)cc3)nn2)cc1 | < 25 µg/mL | inactive | inactive |  | inhibition at 100 µg/mL (Candida albicans [3]): 49%; inhibition at 100 µg/mL [4]: 92%; MIC50 (Candida albicans [2]): 100 µg/mL (≈ 229 µM); inhibition at 25 µg/mL [5]: 68%; inhibition at 25 µg/mL (Candida albicans [6]): 36%
6 | [N-]=[N+]=Nc1ccc(S(N)(=O)=O)cc1 |  | inactive | inactive | inactive | 
7 | NS(=O)(=O)c1ccc(-n2cc(CO)nn2)cc1 | > 100 µg/mL | inactive | inactive | inactive | 

More lines, main results first:

Row | MIC50 [1] | SMILES | Activity (Staphylococcus aureus) | Activity (Vibrio harveyi) | Activity (Candida albicans [2]) | other results
8 | > 100 µg/mL | NS(=O)(=O)c1ccc(C(=O)O)cc1 [CARZENIDE] | inactive | inactive | inactive | 
9 | 500 µg/mL (≈ 860 µM) | CN[C@@H]1[C@H](O[C@H]2[C@H](O[C@H]3[C@H](O)[C@@H](O)[C@H](N=C(N)N)[C@@H](O)[C@@H]3N=C(N)N)O[C@@H](C)[C@]2(O)C=O)O[C@@H](CO)[C@H](O)[C@H]1O [STREPTOMYCIN] |  |  |  | 
10 | > 100 µg/mL | C#CCNC(=O)c1ccc(S(N)(=O)=O)cc1 | inactive | inactive | inactive | 
